Data published in ChEMBL document CHEMBL3044625, “Non-target-site-based resistance to ALS-inhibiting herbicides in six Bromus rigidus populations from Western Australian cropping fields” (Pest Manag Sci, 2012).
The source made the active and inactive calls. No cut-off for these calls is given here.

What was measured:
[1] = tested on: Bromus diandrus var. rigidus; experiment: Resistance index, ratio of LD50 for ALS-inhibiting herbicide-resistant two-leaf stage Bromus diandrus var. rigidus biotype R3 to ALS-inhibiting herbicide-susceptible two-leaf stage Bromus diandrus var. rigidus; type: functional
Method in brief: (§1)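 Seedlings germinated on 1% water agar (7–10 days, ambient) were sprayed at the 2–3-leaf stage with a sulfonylurea at 1.875–240 g ha−1, with no malathion. Percent survival was scored with three replicate treatments. LD50 came from non-linear regression, and R/S is the ratio of resistant to susceptible LD50.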

[2] = tested on: Bromus diandrus var. rigidus; experiment: Resistance index, ratio of LD50 for ALS-inhibiting herbicide-resistant two-leaf stage Bromus diandrus var. rigidus biotype R4 to ALS-inhibiting herbicide-susceptible two-leaf stage Bromus diandrus var. rigidus; type: functional; method in brief: as §1
[3] = tested on: Bromus diandrus var. rigidus; experiment: Resistance index, ratio of LD50 for ALS-inhibiting herbicide-resistant two-leaf stage Bromus diandrus var. rigidus biotype R1 to ALS-inhibiting herbicide-susceptible two-leaf stage Bromus diandrus var. rigidus; type: functional; method in brief: as §1
[4] = tested on: Bromus diandrus var. rigidus; experiment: Herbicidal activity against ALS-inhibiting herbicide-resistant two-leaf stage Bromus diandrus var. rigidus biotype R5 seedlings exposed to compound spraying measured 28 days after compound spraying; type: functional; method in brief: as §1
[5] = tested on: Bromus diandrus var. rigidus; experiment: Herbicidal activity against ALS-inhibiting herbicide-resistant two-leaf stage Bromus diandrus var. rigidus biotype R3 seedlings exposed to compound spraying measured 28 days after compound spraying; type: functional; method in brief: as §1
[6] = tested on: Bromus diandrus var. rigidus; experiment: Resistance index, ratio of LD50 for ALS-inhibiting herbicide-resistant two-leaf stage Bromus diandrus var. rigidus biotype R5 to ALS-inhibiting herbicide-susceptible two-leaf stage Bromus diandrus var. rigidus; type: functional; method in brief: as §1
[7] = tested on: Bromus diandrus var. rigidus; experiment: Herbicidal activity against ALS-inhibiting herbicide-resistant two-leaf stage Bromus diandrus var. rigidus biotype R6 seedlings exposed to compound spraying measured 28 days after compound spraying; type: functional; method in brief: as §1
[8] = tested on: Bromus diandrus var. rigidus; experiment: Herbicidal activity against ALS-inhibiting herbicide-resistant two-leaf stage Bromus diandrus var. rigidus biotype R1 seedlings exposed to compound spraying measured 28 days after compound spraying; type: functional; method in brief: as §1
[9] = tested on: Bromus diandrus var. rigidus; experiment: Herbicidal activity against ALS-inhibiting herbicide-resistant two-leaf stage Bromus diandrus var. rigidus biotype R4 seedlings exposed to compound spraying measured 28 days after compound spraying; type: functional; method in brief: as §1
[10] = tested on: Bromus diandrus var. rigidus; experiment: Herbicidal activity against ALS-inhibiting herbicide-susceptible two-leaf stage Bromus diandrus var. rigidus seedlings exposed to compound spraying measured 28 days after compound spraying; type: functional; method in brief: as §1
[11] = tested on: Bromus diandrus var. rigidus; experiment: Resistance index, ratio of LD50 for ALS-inhibiting herbicide-resistant two-leaf stage Bromus diandrus var. rigidus biotype R2 to ALS-inhibiting herbicide-susceptible two-leaf stage Bromus diandrus var. rigidus; type: functional; method in brief: as §1
[12] = tested on: Bromus diandrus var. rigidus; experiment: Herbicidal activity against ALS-inhibiting herbicide-resistant two-leaf stage Bromus diandrus var. rigidus biotype R2 seedlings exposed to compound spraying measured 28 days after compound spraying; type: functional; method in brief: as §1
[13] = tested on: Bromus diandrus var. rigidus; experiment: Resistance index, ratio of LD50 for ALS-inhibiting herbicide-resistant two-leaf stage Bromus diandrus var. rigidus biotype R6 to ALS-inhibiting herbicide-susceptible two-leaf stage Bromus diandrus var. rigidus; type: functional; method in brief: as §1
[14] = tested on: Bromus diandrus var. rigidus; experiment: Herbicidal activity against ALS-inhibiting herbicide-resistant two-leaf stage Bromus diandrus var. rigidus biotype R5 seedlings exposed to compound spraying in absence of 1000 g/ha cytochrome P450 inhibitor malathion measured […]; type: functional
Method in brief: (§2)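 Seeds were germinated on 1% water agar for 7–10 days at ambient conditions, then sprayed at the 2–3-leaf stage. Malathion at 1000 g ha−1 was sprayed 30 min before the herbicide, or omitted. Herbicide doses were 18.75–600 g ha−1. Survival and dried above-ground biomass were assessed 21 days after treatment, with two replicates. LD50 came from non-linear regression, and R/S is the ratio of resistant to susceptible LD50.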

[15] = tested on: Bromus diandrus var. rigidus; experiment: Herbicidal activity against ALS-inhibiting herbicide-resistant two-leaf stage Bromus diandrus var. rigidus biotype R1 seedlings assessed as reduction in above-ground biomass exposed to compound spraying in presence of 1000 g/ha cytochrome P450 inhibitor malathion measured […]; type: functional, organism-based; method in brief: as §2
[16] = tested on: Bromus diandrus var. rigidus; experiment: (§3) Resistance index, ratio of LD50 for ALS-inhibiting herbicide-resistant two-leaf stage Bromus diandrus var. rigidus biotype R2 in absence of 1000 g/ha cytochrome P450 inhibitor malathion to LD50 for ALS-inhibiting herbicide-susceptible two-leaf stage Bromus diandrus var. rigidus in absence of 1000 g/ha cytochrome P450 inhibitor malathion; type: functional; method in brief: as §2
[17] = tested on: Bromus diandrus var. rigidus; experiment: as §3, with “R6” for “R2”; type: functional; method in brief: as §2
[18] = tested on: Bromus diandrus var. rigidus; experiment: Herbicidal activity against ALS-inhibiting herbicide-resistant two-leaf stage Bromus diandrus var. rigidus biotype R6 seedlings exposed to compound spraying in presence of 1000 g/ha cytochrome P450 inhibitor malathion measured […]; type: functional; method in brief: as §2
[19] = tested on: Bromus diandrus var. rigidus; experiment: Herbicidal activity against ALS-inhibiting herbicide-resistant two-leaf stage Bromus diandrus var. rigidus biotype R4 seedlings assessed as reduction in above-ground biomass exposed to compound spraying in presence of 1000 g/ha cytochrome P450 inhibitor malathion measured […]; type: functional, organism-based; method in brief: as §2
[20] = tested on: Bromus diandrus var. rigidus; experiment: as §3, with “R1” for “R2”, “presence” for “absence”; type: functional; method in brief: as §2
[21] = tested on: Bromus diandrus var. rigidus; experiment: Herbicidal activity against ALS-inhibiting herbicide-resistant two-leaf stage Bromus diandrus var. rigidus biotype R5 seedlings exposed to compound spraying in presence of 1000 g/ha cytochrome P450 inhibitor malathion measured […]; type: functional; method in brief: as §2
[22] = tested on: Bromus diandrus var. rigidus; experiment: as §3, with “R4” for “R2”, “presence” for “absence”; type: functional; method in brief: as §2
[23] = tested on: Bromus diandrus var. rigidus; experiment: Herbicidal activity against ALS-inhibiting herbicide-resistant two-leaf stage Bromus diandrus var. rigidus biotype R3 seedlings exposed to compound spraying in presence of 1000 g/ha cytochrome P450 inhibitor malathion measured […]; type: functional; method in brief: as §2
[24] = tested on: Bromus diandrus var. rigidus; experiment: as §3, with “R1” for “R2”; type: functional; method in brief: as §2
[25] = tested on: Bromus diandrus var. rigidus; experiment: Herbicidal activity against ALS-inhibiting herbicide-resistant two-leaf stage Bromus diandrus var. rigidus biotype R1 seedlings exposed to compound spraying in presence of 1000 g/ha cytochrome P450 inhibitor malathion measured […]; type: functional; method in brief: as §2
[26] = tested on: Bromus diandrus var. rigidus; experiment: Herbicidal activity against ALS-inhibiting herbicide-resistant two-leaf stage Bromus diandrus var. rigidus biotype R2 seedlings exposed to compound spraying in absence of 1000 g/ha cytochrome P450 inhibitor malathion measured […] after compound spraying; type: functional; method in brief: as §2
[27] = tested on: Bromus diandrus var. rigidus; experiment: as §3, with “R4” for “R2”; type: functional; method in brief: as §2
[28] = tested on: Bromus diandrus var. rigidus; experiment: as §3, with “R6” for “R2”, “presence” for “absence”; type: functional; method in brief: as §2
[29] = tested on: Bromus diandrus var. rigidus; experiment: as §3, with “R3” for “R2”, “presence” for “absence”; type: functional; method in brief: as §2
[30] = tested on: Bromus diandrus var. rigidus; experiment: Herbicidal activity against ALS-inhibiting herbicide-resistant two-leaf stage Bromus diandrus var. rigidus biotype R3 seedlings exposed to compound spraying in absence of 1000 g/ha cytochrome P450 inhibitor malathion measured […]; type: functional; method in brief: as §2
[31] = tested on: Bromus diandrus var. rigidus; experiment: as §3, with “R5” for “R2”, “presence” for “absence”; type: functional; method in brief: as §2
[32] = tested on: Bromus diandrus var. rigidus; experiment: Herbicidal activity against ALS-inhibiting herbicide-resistant two-leaf stage Bromus diandrus var. rigidus biotype R1 seedlings exposed to compound spraying in absence of 1000 g/ha cytochrome P450 inhibitor malathion measured […]; type: functional; method in brief: as §2
[33] = tested on: Bromus diandrus var. rigidus; experiment: as §3, with “R3” for “R2”; type: functional; method in brief: as §2
[34] = tested on: Bromus diandrus var. rigidus; experiment: Herbicidal activity against ALS-inhibiting herbicide-resistant two-leaf stage Bromus diandrus var. rigidus biotype R2 seedlings assessed as reduction in above-ground biomass exposed to compound spraying in presence of 1000 g/ha cytochrome P450 inhibitor malathion measured […]; type: functional, organism-based; method in brief: as §2
[35] = tested on: Bromus diandrus var. rigidus; experiment: Herbicidal activity against ALS-inhibiting herbicide-resistant two-leaf stage Bromus diandrus var. rigidus biotype R6 seedlings exposed to compound spraying in absence of 1000 g/ha cytochrome P450 inhibitor malathion measured […]; type: functional; method in brief: as §2
[36] = tested on: Bromus diandrus var. rigidus; experiment: Herbicidal activity against ALS-inhibiting herbicide-susceptible two-leaf stage Bromus diandrus var. rigidus seedlings exposed to compound spraying in absence of 1000 g/ha cytochrome P450 inhibitor malathion measured […] after compound spraying; type: functional; method in brief: as §2
[37] = tested on: Bromus diandrus var. rigidus; experiment: Herbicidal activity against ALS-inhibiting herbicide-resistant two-leaf stage Bromus diandrus var. rigidus biotype R4 seedlings exposed to compound spraying in absence of 1000 g/ha cytochrome P450 inhibitor malathion measured […]; type: functional; method in brief: as §2
[38] = tested on: Bromus diandrus var. rigidus; experiment: Herbicidal activity against ALS-inhibiting herbicide-resistant two-leaf stage Bromus diandrus var. rigidus biotype R2 seedlings exposed to compound spraying in presence of 1000 g/ha cytochrome P450 inhibitor malathion measured […]; type: functional; method in brief: as §2
[39] = tested on: Bromus diandrus var. rigidus; experiment: Herbicidal activity against ALS-inhibiting herbicide-susceptible two-leaf stage Bromus diandrus var. rigidus seedlings exposed to compound spraying in presence of 1000 g/ha cytochrome P450 inhibitor malathion measured […]; type: functional; method in brief: as §2
[40] = tested on: Bromus diandrus var. rigidus; experiment: as §3, with “presence” for “absence”; type: functional; method in brief: as §2
[41] = tested on: Bromus diandrus var. rigidus; experiment: as §3, with “R5” for “R2”; type: functional; method in brief: as §2
[42] = tested on: Bromus diandrus var. rigidus; experiment: Herbicidal activity against ALS-inhibiting herbicide-resistant two-leaf stage Bromus diandrus var. rigidus biotype R4 seedlings exposed to compound spraying in presence of 1000 g/ha cytochrome P450 inhibitor malathion measured […] after compound spraying; type: functional; method in brief: as §2
[43] = tested on: Bromus diandrus var. rigidus; experiment: Herbicidal activity against ALS-inhibiting herbicide-resistant two-leaf stage Bromus diandrus var. rigidus biotype R6 seedlings assessed as reduction in above-ground biomass exposed to compound spraying in presence of 1000 g/ha cytochrome P450 inhibitor malathion measured […]; type: functional, organism-based; method in brief: as §2
[44] = tested on: Bromus diandrus var. rigidus; experiment: Herbicidal activity against ALS-inhibiting herbicide-resistant two-leaf stage Bromus diandrus var. rigidus biotype R3 seedlings assessed as reduction in above-ground biomass exposed to compound spraying in presence of 1000 g/ha cytochrome P450 inhibitor malathion measured […]; type: functional, organism-based; method in brief: as §2
[45] = tested on: Bromus diandrus var. rigidus; experiment: Herbicidal activity against ALS-inhibiting herbicide-resistant two-leaf stage Bromus diandrus var. rigidus biotype R5 seedlings assessed as reduction in above-ground biomass exposed to compound spraying in presence of 1000 g/ha cytochrome P450 inhibitor malathion measured […]; type: functional, organism-based; method in brief: as §2

Cc1cc(C)nc(NC(=O)NS(=O)(=O)c2ccccc2C(=O)O)n1 [SULFOMETURON]
Ratio [1]: 3.1 | Ratio [2]: 3 | Ratio [3]: 3 | LD50 [4]: 38 g/ha | LD50 [5]: 31 g/ha | Ratio [6]: 3.8 | LD50 [7]: 41 g/ha | LD50 [8]: 30 g/ha | LD50 [9]: 30 g/ha | LD50 [10]: 10 g/ha | Ratio [11]: 3.3 | LD50 [12]: 33 g/ha | Ratio [13]: 4.1

CCS(=O)(=O)c1nc2ccccn2c1S(=O)(=O)NC(=O)Nc1nc(OC)cc(OC)n1 [SULFOSULFURON]
LD50 [14]: 140 g/ha | Activity [15]: Active | Ratio [16]: 7.9 | Ratio [17]: 6 | LD50 [18]: 11 g/ha | Activity [19]: Active | Ratio [20]: 2.6 | LD50 [21]: 12 g/ha | Ratio [22]: 2.1 | LD50 [23]: 16 g/ha | Ratio [24]: 8.7 | LD50 [25]: 16 g/ha | LD50 [26]: 166 g/ha | Ratio [27]: 11.3 | Ratio [28]: 1.8 | Ratio [29]: 2.6 | LD50 [30]: 173 g/ha | Ratio [31]: 2 | LD50 [32]: 183 g/ha | Ratio [33]: 8.2 | Activity [34]: Active | LD50 [35]: 127 g/ha | LD50 [36]: 21 g/ha | LD50 [37]: 239 g/ha | LD50 [38]: 10 g/ha | LD50 [39]: 6 g/ha | Ratio [40]: 1.6 | Ratio [41]: 6.6 | LD50 [42]: 13 g/ha | Activity [43]: Active | Activity [44]: Active | Activity [45]: Active
